Measurements from publication PMC12329029 (Scientific Reports, 2025).

Columns and labels:
[1] = system: MCF-7; conditions: read-out: activity against MCF-7 breast cancer cells in vitro; cited from earlier work
[2] = system: p53 tumour suppressor in MDA-MB-231 cells; experiment: p53 concentration in cell lysates; type: cell-based, human; conditions: 20 µM, 24 h
How it was run: (§1)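 MDA-MB-231 cells were grown in DMEM with 10% FBS and 1% penicillin/streptomycin at 37 °C, 5% CO2. They were reseeded in phenol-red-free DMEM with 10% CPSR1, used near 80% confluence and exposed to 20 µM for 24 h; untreated cells were the control. Cells were trypsinised, washed thrice in cold PBS, spun at 1000× g for 5 min at 4 °C, and 1.5 × 10^6 cells were lysed. Supernatants were frozen at −70 °C. Target protein was measured by antibody-precoated high-sensitivity kit. Three independent experiments in duplicate; one-way ANOVA with Tukey test.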

[3] = system: Akt protein in MDA-MB-231 cells; experiment: Akt concentration in cell lysates; type: cell-based, human; conditions: 20 µM, 24 h, control 8.22 U/mL
How it was run: as §1

[4] = system: proapoptotic Bax in MDA-MB-231 cells; experiment: Bax concentration in cell lysates; type: cell-based, human; conditions: 20 µM, 24 h
How it was run: as §1

SMILES | IC50 [1] | change of p53 level vs control [2] | concentration of Akt [3] | concentration of Bax [4]
CC(=O)OC1CCC2(C)C(CCC3(C)C2CC=C2C4CC(C)(C)CCC4(C(=O)n4ccc(=O)[nH]c4=O)CCC23C)C1(C)C (stereo not drawn) [1-[(3β)-3-(acetyloxy)-28-oxoolean-12-en-28-yl]-2,4(1 H,3 H)-pyrimidinedione] | < 100 nM | – | – | –
C[C@H]1[C@H](C)CC[C@]2(C(=O)O)CC[C@]3(C)C(=CC[C@@H]4[C@@]5(C)CC[C@H](O)C(C)(C)[C@@H]5CC[C@]43C)[C@H]12 [Ursolic acid 1, Ursolic acid] | – | increased the p53 concentration, but the values were statistically insignificant | 4.49 U/mL | 760 pg/mL
